Source: ChEMBL document CHEMBL1629444, “DNA-dependent protein kinase (DNA-PK) inhibitors. Synthesis and biological activity of quinolin-4-one and pyridopyrimidin-4-one surrogates for the chromen-4-one chemotype” (J Med Chem, 2010)

Test system: HeLa
Assay: Potentiation of ionizing radiation-induced cytotoxicity in human HeLa cells assessed as dose modification ratio at 0.5 uM pretreated 1 hr before 2 Gy ionizing radiation by Giemsa staining relative untreated control
Format: functional
In short: (§1)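 HeLa cells seeded in six-well dishes and left overnight at 37 °C/5% CO2. Compound or vehicle given 1 h before a single 2 Gy X-ray dose, then incubated overnight. Medium replaced without compound and cells grown 6-8 days. Colonies Giemsa-stained and counted automatically. DMR is % survival at 2 Gy without compound divided by % survival at 2 Gy with compound.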

| SMILES | Ratio |
| --- | --- |
| O=C(CN1CCNCC1)Nc1ccc(-c2cccn3c(=O)cc(N4CCOCC4)nc23)c2sc3ccccc3c12 | 6.2 |
| O=C(CN1CCOCC1)Nc1ccc(-c2cccn3c(=O)cc(N4CCOCC4)nc23)c2sc3ccccc3c12 | 9.9 |
| COCCN1CCN(CC(=O)Nc2ccc(-c3cccn4c(=O)cc(N5CCOCC5)nc34)c3sc4ccccc4c23)CC1 | 14.4 |
| CCN1CCN(CC(=O)Nc2ccc(-c3cccn4c(=O)cc(N5CCOCC5)nc34)c3sc4ccccc4c23)CC1 | 7.7 |
| O=C(CN1CCN(c2ccccn2)CC1)Nc1ccc(-c2cccn3c(=O)cc(N4CCOCC4)nc23)c2sc3ccccc3c12 | 3.9 |
| CN1CCN(CC(=O)Nc2ccc(-c3cccn4c(=O)cc(N5CCOCC5)nc34)c3sc4ccccc4c23)CC1 | 9.2 |
| O=C(CN1CCN(CCO)CC1)Nc1ccc(-c2cccn3c(=O)cc(N4CCOCC4)nc23)c2sc3ccccc3c12 | 13.6 |
| O=C(CN(CCO)CCO)Nc1ccc(-c2cccn3c(=O)cc(N4CCOCC4)nc23)c2sc3ccccc3c12 | 3.8 |
| C[C@@H]1CN(CC(=O)Nc2ccc(-c3cccn4c(=O)cc(N5CCOCC5)nc34)c3sc4ccccc4c23)C[C@H](C)O1 | 15.1 |
| O=C(CN1CCN(CCOCCO)CC1)Nc1ccc(-c2cccn3c(=O)cc(N4CCOCC4)nc23)c2sc3ccccc3c12 | 8.3 |
| CC(C)NC(=O)CN1CCN(CC(=O)Nc2ccc(-c3cccn4c(=O)cc(N5CCOCC5)nc34)c3sc4ccccc4c23)CC1 | 7.3 |
| O=C(CCN1CCOCC1)Nc1ccc(-c2cccn3c(=O)cc(N4CCOCC4)nc23)c2sc3ccccc3c12 | 6.2 |
| O=C(CCN1CCCCC1)Nc1ccc(-c2cccn3c(=O)cc(N4CCOCC4)nc23)c2sc3ccccc3c12 | 14.3 |
| COc1ccc(CNCCC(=O)Nc2ccc(-c3cccn4c(=O)cc(N5CCOCC5)nc34)c3sc4ccccc4c23)cc1 | 6.7 |
| O=C(CCNCC1CCCO1)Nc1ccc(-c2cccn3c(=O)cc(N4CCOCC4)nc23)c2sc3ccccc3c12 (stereo not given) | 4.3 |
| O=C(CCNCCCN1CCOCC1)Nc1ccc(-c2cccn3c(=O)cc(N4CCOCC4)nc23)c2sc3ccccc3c12 | 1.7 |
| CC(=O)N1CCN(CCC(=O)Nc2ccc(-c3cccn4c(=O)cc(N5CCOCC5)nc34)c3sc4ccccc4c23)CC1 | 2.1 |
| C[C@@H]1CN(CCC(=O)Nc2ccc(-c3cccn4c(=O)cc(N5CCOCC5)nc34)c3sc4ccccc4c23)C[C@H](C)O1 | 4.6 |
| NCC(=O)Nc1ccc(-c2cccc3c(=O)cc(N4CCOCC4)[nH]c23)c2sc3ccccc3c12 | 2.6 |
| O=C(CN1CCOCC1)Nc1ccc(-c2cccc3c(=O)cc(N4CCOCC4)[nH]c23)c2sc3ccccc3c12 | 3.1 |
| O=C(CN1CCNCC1)Nc1ccc(-c2cccc3c(=O)cc(N4CCOCC4)[nH]c23)c2sc3ccccc3c12 | 2.2 |
| COCCN1CCN(CC(=O)Nc2ccc(-c3cccc4c(=O)cc(N5CCOCC5)[nH]c34)c3sc4ccccc4c23)CC1 | 8.2 |
| CCN1CCN(CC(=O)Nc2ccc(-c3cccc4c(=O)cc(N5CCOCC5)[nH]c34)c3sc4ccccc4c23)CC1 | 3.4 |
| O=C(CN1CCN(c2ccccn2)CC1)Nc1ccc(-c2cccc3c(=O)cc(N4CCOCC4)[nH]c23)c2sc3ccccc3c12 | 5.8 |
| CN1CCN(CC(=O)Nc2ccc(-c3cccc4c(=O)cc(N5CCOCC5)[nH]c34)c3sc4ccccc4c23)CC1 | 2.5 |
| O=C(CN1CCN(CCO)CC1)Nc1ccc(-c2cccc3c(=O)cc(N4CCOCC4)[nH]c23)c2sc3ccccc3c12 | 2.1 |
| O=C(CNCCCN1CCOCC1)Nc1ccc(-c2cccc3c(=O)cc(N4CCOCC4)[nH]c23)c2sc3ccccc3c12 | 4 |

Test system: not listed separately
Assay: Inhibition of DNA-PK isolated from human HeLa cell extract assessed as reduction in p53 Ser15 phosphorylation by chemiluminescence assay
Format: cell-free

| SMILES | IC50 [nM] |
| --- | --- |
| O=C(CN1CCN(c2ccccn2)CC1)Nc1ccc(-c2cccn3c(=O)cc(N4CCOCC4)nc23)c2sc3ccccc3c12 | 175 |
| O=C(CN(CCO)CCO)Nc1ccc(-c2cccn3c(=O)cc(N4CCOCC4)nc23)c2sc3ccccc3c12 | 29 |
| C[C@@H]1CN(CC(=O)Nc2ccc(-c3cccn4c(=O)cc(N5CCOCC5)nc34)c3sc4ccccc4c23)C[C@H](C)O1 | 7 |
| COc1ccc(CNCCC(=O)Nc2ccc(-c3cccn4c(=O)cc(N5CCOCC5)nc34)c3sc4ccccc4c23)cc1 | 12 |
| O=C(CCNCC1CCCO1)Nc1ccc(-c2cccn3c(=O)cc(N4CCOCC4)nc23)c2sc3ccccc3c12 (stereo not given) | 77 |
| O=C(CCNCCCN1CCOCC1)Nc1ccc(-c2cccn3c(=O)cc(N4CCOCC4)nc23)c2sc3ccccc3c12 | 29 |
| C[C@@H]1CN(CCC(=O)Nc2ccc(-c3cccn4c(=O)cc(N5CCOCC5)nc34)c3sc4ccccc4c23)C[C@H](C)O1 | 27 |
| NCC(=O)Nc1ccc(-c2cccc3c(=O)cc(N4CCOCC4)[nH]c23)c2sc3ccccc3c12 | 198 |
| O=C(CN1CCOCC1)Nc1ccc(-c2cccc3c(=O)cc(N4CCOCC4)[nH]c23)c2sc3ccccc3c12 | 60 |
| O=C(CN1CCNCC1)Nc1ccc(-c2cccc3c(=O)cc(N4CCOCC4)[nH]c23)c2sc3ccccc3c12 | 133 |
| COCCN1CCN(CC(=O)Nc2ccc(-c3cccc4c(=O)cc(N5CCOCC5)[nH]c34)c3sc4ccccc4c23)CC1 | 33 |
| CCN1CCN(CC(=O)Nc2ccc(-c3cccc4c(=O)cc(N5CCOCC5)[nH]c34)c3sc4ccccc4c23)CC1 | 61 |
| O=C(CN1CCN(c2ccccn2)CC1)Nc1ccc(-c2cccc3c(=O)cc(N4CCOCC4)[nH]c23)c2sc3ccccc3c12 | 19 |
| CN1CCN(CC(=O)Nc2ccc(-c3cccc4c(=O)cc(N5CCOCC5)[nH]c34)c3sc4ccccc4c23)CC1 | 43 |
| O=C(CN1CCN(CCO)CC1)Nc1ccc(-c2cccc3c(=O)cc(N4CCOCC4)[nH]c23)c2sc3ccccc3c12 | 18 |
| O=C(CNCCCN1CCOCC1)Nc1ccc(-c2cccc3c(=O)cc(N4CCOCC4)[nH]c23)c2sc3ccccc3c12 | 64 |

The remaining lines, values ahead:

| IC50 [nM] | SMILES |
| --- | --- |
| 25 | O=C(CN1CCNCC1)Nc1ccc(-c2cccn3c(=O)cc(N4CCOCC4)nc23)c2sc3ccccc3c12 |
| 8 | O=C(CN1CCOCC1)Nc1ccc(-c2cccn3c(=O)cc(N4CCOCC4)nc23)c2sc3ccccc3c12 |
| 22 | COCCN1CCN(CC(=O)Nc2ccc(-c3cccn4c(=O)cc(N5CCOCC5)nc34)c3sc4ccccc4c23)CC1 |
| 18 | CCN1CCN(CC(=O)Nc2ccc(-c3cccn4c(=O)cc(N5CCOCC5)nc34)c3sc4ccccc4c23)CC1 |
| 24 | CN1CCN(CC(=O)Nc2ccc(-c3cccn4c(=O)cc(N5CCOCC5)nc34)c3sc4ccccc4c23)CC1 |
| 19 | O=C(CN1CCN(CCO)CC1)Nc1ccc(-c2cccn3c(=O)cc(N4CCOCC4)nc23)c2sc3ccccc3c12 |
| 51 | O=C(CN1CCN(CCOCCO)CC1)Nc1ccc(-c2cccn3c(=O)cc(N4CCOCC4)nc23)c2sc3ccccc3c12 |
| 25 | CC(C)NC(=O)CN1CCN(CC(=O)Nc2ccc(-c3cccn4c(=O)cc(N5CCOCC5)nc34)c3sc4ccccc4c23)CC1 |
| 86 | O=C(CCN1CCOCC1)Nc1ccc(-c2cccn3c(=O)cc(N4CCOCC4)nc23)c2sc3ccccc3c12 |
| 28 | O=C(CCN1CCCCC1)Nc1ccc(-c2cccn3c(=O)cc(N4CCOCC4)nc23)c2sc3ccccc3c12 |
| 32 | CC(=O)N1CCN(CCC(=O)Nc2ccc(-c3cccn4c(=O)cc(N5CCOCC5)nc34)c3sc4ccccc4c23)CC1 |

Test system: HeLa
Assay: Potentiation of ionizing radiation-induced cytotoxicity in human HeLa cells assessed as dose modification ratio at 0.1 uM pretreated 1 hr before 2 Gy ionizing radiation by Giemsa staining relative untreated control
Format: functional
In short: as §1

| SMILES | Ratio |
| --- | --- |
| O=C(CN1CCNCC1)Nc1ccc(-c2cccn3c(=O)cc(N4CCOCC4)nc23)c2sc3ccccc3c12 | 1.5 |
| O=C(CN1CCOCC1)Nc1ccc(-c2cccn3c(=O)cc(N4CCOCC4)nc23)c2sc3ccccc3c12 | 3.5 |
| COCCN1CCN(CC(=O)Nc2ccc(-c3cccn4c(=O)cc(N5CCOCC5)nc34)c3sc4ccccc4c23)CC1 | 4 |
| CCN1CCN(CC(=O)Nc2ccc(-c3cccn4c(=O)cc(N5CCOCC5)nc34)c3sc4ccccc4c23)CC1 | 1.4 |
| CN1CCN(CC(=O)Nc2ccc(-c3cccn4c(=O)cc(N5CCOCC5)nc34)c3sc4ccccc4c23)CC1 | 2.4 |
| O=C(CN1CCN(CCO)CC1)Nc1ccc(-c2cccn3c(=O)cc(N4CCOCC4)nc23)c2sc3ccccc3c12 | 1.4 |
| O=C(CN(CCO)CCO)Nc1ccc(-c2cccn3c(=O)cc(N4CCOCC4)nc23)c2sc3ccccc3c12 | 1.1 |
| O=C(CN1CCN(CCOCCO)CC1)Nc1ccc(-c2cccn3c(=O)cc(N4CCOCC4)nc23)c2sc3ccccc3c12 | 1 |
| O=C(CCN1CCOCC1)Nc1ccc(-c2cccn3c(=O)cc(N4CCOCC4)nc23)c2sc3ccccc3c12 | 6.2 |
| O=C(CCN1CCCCC1)Nc1ccc(-c2cccn3c(=O)cc(N4CCOCC4)nc23)c2sc3ccccc3c12 | 14.3 |
| COc1ccc(CNCCC(=O)Nc2ccc(-c3cccn4c(=O)cc(N5CCOCC5)nc34)c3sc4ccccc4c23)cc1 | 6.7 |
| O=C(CCNCC1CCCO1)Nc1ccc(-c2cccn3c(=O)cc(N4CCOCC4)nc23)c2sc3ccccc3c12 (stereo not given) | 4.3 |
| O=C(CCNCCCN1CCOCC1)Nc1ccc(-c2cccn3c(=O)cc(N4CCOCC4)nc23)c2sc3ccccc3c12 | 1.7 |
| CC(=O)N1CCN(CCC(=O)Nc2ccc(-c3cccn4c(=O)cc(N5CCOCC5)nc34)c3sc4ccccc4c23)CC1 | 2.1 |
| C[C@@H]1CN(CCC(=O)Nc2ccc(-c3cccn4c(=O)cc(N5CCOCC5)nc34)c3sc4ccccc4c23)C[C@H](C)O1 | 4.6 |
| COCCN1CCN(CC(=O)Nc2ccc(-c3cccc4c(=O)cc(N5CCOCC5)[nH]c34)c3sc4ccccc4c23)CC1 | 1.2 |
